SIRT5 inh: inhibitors of human sirtuin-5 desuccinylase; inhibition, % at 15 µM; 330,000 compounds, 1.1% hits; Purified SirT5, succinyl-peptide AMC, trypsin-coupled fluorescence; AID 652115; in the data active = inhibition above about 15%
Target sequence (Q9NXA8 whole entry, looked up): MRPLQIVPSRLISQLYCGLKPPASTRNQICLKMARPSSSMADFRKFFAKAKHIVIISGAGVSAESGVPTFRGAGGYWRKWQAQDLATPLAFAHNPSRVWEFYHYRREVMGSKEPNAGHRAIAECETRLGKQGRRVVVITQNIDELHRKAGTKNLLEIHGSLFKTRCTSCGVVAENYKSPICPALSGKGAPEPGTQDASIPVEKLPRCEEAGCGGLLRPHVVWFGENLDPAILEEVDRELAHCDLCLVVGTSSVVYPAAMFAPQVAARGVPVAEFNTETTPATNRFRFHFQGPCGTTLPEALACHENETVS
FN deposit inh: fibronectin deposition inhibition; AID 743247; inhibition, % at 12.6 µM; 350,000 compounds, 0.086% hits; AH1F fibroblasts, Alexa488-fibronectin deposition fluorescence, overnight;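 active = mean inhibition across replicates of 30% or more, regardless of how many single replicates reach that level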;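 note: positive control wells lacked labelled fibronectin entirely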
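Schedule: 1 h cell adhesion before compound, then overnight fibronectin incubation; test system: AH1F fibroblast monolayer depositing Alexa488-labelled fibronectin into matrix; quantity: 10000 AH1F cells per well; probe or stimulus: fluorescent fibronectin at 24 nM final; signal: fluorescence, ex 485 nm, em 525 nm; evaluation: percent inhibition as loss of matrix-bound fibronectin fluorescence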
ARNT TACC3 PPI: disrupts binding between human ARNT and TACC3; Q9Y6A5; 390,000 compounds, 0.66% hits; inhibition, % at 9.99 µM; AlphaScreen His-ARNT PAS-B/GST-TACC3 binding, luminescence; TACC3 fragment carries E629A point mutation;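 active = mean inhibition of replicates at least 50% and at least half of replicates each reaching 50%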;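 note: 0% = complete ARNT plus TACC3 wells and 100% = ARNT alone without TACC3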
XiGFP reactiv: reactivates the inactive X chromosome in mouse fibroblasts | 360,000 compounds, 0.055% hits | activation, % at 7.58 µM | AID 743238 | XiGFP mouse fibroblasts, % GFP-positive cells imaging, 3 d; cells co-treated with 5-aza-dC sensitizer; scaled so ellipticine positive control = 100%;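 active = mean normalized replicate activation at least 10% and every replicate at or above 10%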;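 note: 0% = median of on-plate neutral control wells and 100% = ellipticine 6 µM median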
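Assay system – SV40-immortalized XiGFP fibroblast cells, line 68-5-11 · Buffer or medium – DMEM supplemented with 5-aza-dC as sensitizing agent · Dosing – one concentration, pinned · Benchmarks – positive control ellipticine, 6 µM final · Times – 3 days compound exposure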
FGF22 binding: shifts melting point of recombinant human FGF22. AID 651658. 340,000 compounds, 1.5% hits. recombinant FGF22 thermal shift, SYPRO orange fluorescence; percent of sucrose octasulfate shift, DMSO zero. activity (Tm shift, normalised), % at 9.99 µM. Q9HCT0;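 active = mean Tm shift, scaled 0 neutral to 100 positive control, at about 1.3% or above, every replicate too, limit read from the data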
Target sequence (Q9HCT0 whole entry, looked up): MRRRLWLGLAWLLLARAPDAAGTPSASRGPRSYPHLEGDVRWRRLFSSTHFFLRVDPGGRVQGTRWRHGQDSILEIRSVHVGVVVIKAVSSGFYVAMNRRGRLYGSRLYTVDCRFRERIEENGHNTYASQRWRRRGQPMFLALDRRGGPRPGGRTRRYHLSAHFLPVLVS
DENV2 CPE: inhibitors of DENV2 cytopathic effect | 350,000 compounds, 1.7% hits | CPE inhibition, % at 9.99 µM | AID 651640 | DENV2-infected cells, cytopathic effect rescue, plate reader; in the data active = CPE inhibition above about 20%, passing the limit was not always enough; tested in BHK-21 cells;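 note: 0% = median of neutral control wells and 100% = median of positive control wells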
* hit, by the source's call; . = no result shown; ! = repeats disagree. In the library only some 3.8% were active in any assay of this set; here they are far more common.

SMILES	SIRT5 inh	FN deposit inh	ARNT TACC3 PPI	XiGFP reactiv	FGF22 binding	DENV2 CPE
O=C(CSc1nncs1)Nc1nnc(-c2ccccc2)o1	0	.	54*	0	0	3
CO[C@H]1CN(C)C(=O)c2cc(NC(=O)NC3CCCCC3)ccc2OC[C@@H](C)N(C)C[C@H]1C	0	-3	5	0	.	-6
CC12CCCC(C(C#N)C(N)=O)(C1)NC(=O)C2C#N (configuration not stated)	20*	-1	-5	0	0	-1
C[C@@H]1CN([C@@H](C)CO)C(=O)Cc2cc(N(C)C)ccc2O[C@@H]1CN(C)Cc1ccc(C(=O)O)cc1	-1	-4	-2	0	.	33*
Cc1ccc(C(F)(F)F)cc1NC(N)=S	0	3	1	0	44*	4
CCCCCCSc1ccc([C@@H]2[C@@H]3C(=O)N(C)C(=O)[C@@H]3[C@]3(C(=O)OC)CCCCN23)cc1OC	2	1	-6	0	0	-3
CC(C)NC(=O)Nc1ccc2c(c1)C(=O)N([C@@H](C)CO)C[C@@H](C)[C@H](CN(C)C(=O)C1CCCCC1)OCCCC[C@H](C)O2	-4	4	46*	0	.	2
CCCC(=O)Nc1ccc2c(c1)OC[C@@H](C)N(Cc1ccccc1OC)C[C@@H](C)[C@H](OC)CN(C)C2=O	-1	-10	-2	0	0	-2
C#CCN(C[C@@H]1[C@@H](OC(=O)Nc2cccs2)[C@@H](OC(=O)Nc2cccs2)C[C@H](C(=O)OC)[C@@H]1C(=O)OC)S(=O)(=O)c1ccc(C)cc1	0	9	.	0	0	19
COc1ccc(Cc2nnc(NC(=O)C3CCCO3)s2)cc1 (configuration not stated)	.	2	-2	.	.	.
Nc1nc(CSc2ccc(Cl)cc2)nc(N2CCCCC2)n1	18*	2	9	0	0	-3
CC1(C)C(=O)OC(C(=O)c2ccccc2)C(C)(C)C1=O (configuration not stated)	.	-6	-2	.	.	.
COc1ccc(C(=O)/C=C/c2ccc(O)cc2)cc1	.	.	1	.	2.7*	0
CCN(CC)C(=O)[C@H]1C[C@@H]2[C@H](C[C@@H](c3ccccc3)[C@H]1C)N(c1ccc(F)cc1)C(=O)N2CCCOc1ccccc1	.	-2	.	0	43*	-1
C/C=C/c1ccc([C@H]2[C@H](CO)N(C(=O)C3CCCC3)C23CN(C(=O)NC(C)C)C3)cc1	.	9	.	0	.	.
CCCCCNC(=O)c1ccc(NS(=O)(=O)c2ccc3[nH]c(=O)[nH]c3c2)cc1	-4	.	-1	0	0	0
COc1ccc([C@H]2CC(=O)C=C(c3ccc4ccccc4c3)C2)cc1OC	15*	-10	1	0	0	7
Cc1cc(C)n(CC(=O)N/N=C/c2cc(Br)cc([N+](=O)[O-])c2O)n1	-2	-12	3	0	0	3
Cc1c(N/N=C(\C#N)C(=O)c2ccccc2)c(=O)n(-c2ccccc2)n1C	-4	0	67*	1	0	-5
CC1(Cc2cccc(F)c2)C(=O)Nc2ccc(-c3cccnc3)cc21 (configuration not stated)	.	10	.	0	0	54*
COc1ccc(NC(=O)Nc2ccc3c(c2)C(=O)N([C@H](C)CO)C[C@@H](C)[C@@H](CN(C)C(=O)CCCN(C)C)OCCCC[C@@H](C)O3)cc1	-4	.	0	0	0	-1
Cc1noc(C)c1S(=O)(=O)Nc1ccc2c(c1)C(=O)N([C@@H](C)CO)C[C@H](C)[C@H](CN(C)C(=O)C1CCCCC1)OCCCC[C@@H](C)O2	-3	.	21	0	0	-10
COc1ccc(CNC(=O)COc2ccc(S(=O)(=O)N3CCOCC3)cc2)cc1	-2	9	0	0	0	-7
Cc1ccccc1S(=O)(=O)N1C[C@@H](O)COC[C@@H]2O[C@@H](CC(=O)N3CCCCC3)CC[C@H]21	5	-2	-4	0	0	-2
O=C(c1ccccc1)c1cc(Cl)ccc1N1C(=O)C=CC1=O	0	50*	3	3	0	14
SMILES	SIRT5 inh	FN deposit inh	ARNT TACC3 PPI	XiGFP reactiv	FGF22 binding	DENV2 CPE
O=C1CCCC/C1=C\Nc1ccc(C(=O)O)c(O)c1	23*	-7	3	0	0	1
O=C1NC[C@H](CCCCN2CCN(CCc3ccccc3)C(=O)C2=O)N(CCc2ccc(O)cc2)C1=O	.	0	.	0	0	-1
CC(=O)CCc1ccc(OCC(=O)Nc2cccc(S(=O)(=O)N(C)c3ccccc3)c2)cc1	17*	-2	0	0	0	3
CCCc1nc(SCC(=O)Nc2nc3c(s2)CCCC3)c2ccccc2n1	16*	.	-12	.	0	-5
N=c1c2c(n(Cc3ccc(Br)cc3)c3c1CCC3)CCCC2	-4	10	-11	0	43*	8
COc1ccc(-c2ccccc2)cc1NC(=O)C1(C)CCN1C(=O)C(C)C (configuration not stated)	22*	8	.	0	0	-9
CCOc1ccc(-n2c(=S)sc3c(=O)[nH]c(SCC(=O)NC4CCCCC4)nc32)cc1	.	1	.	0	43	3
CC(=O)Nc1cc2c(cc1Cl)Cc1cc(Cl)ccc1-2	.	6	-1	0	43*	3
CC(=O)Nc1cccc(-c2ccnc3c2CC(C(=O)NCc2ccncc2)O3)c1 (configuration not stated)	.	-22	.	0	0	-8
O=C(O)c1ccccc1-c1ccccc1C(=O)Nc1ccc2c(c1)[nH]c(=O)c1ccccc12	9	4	47*	0	0	-3
O=C(O)C(Cc1ccc(Cl)cc1)NS(=O)(=O)c1ccc(Cl)cc1 (configuration not stated)	-3	-2	-2	0	0	23*
CC(C)CC#Cc1ccc2c(c1)O[C@@H](CN(C)Cc1ccccc1)[C@@H](C)CN([C@H](C)CO)S2(=O)=O	.	0	.	-1	.	.

Screens as filed in PubChem.
